# Results from different studies.
# Protocols differ between the studies behind these lines.
# Target: Serine/threonine-protein kinase MRCK alpha (CDC42BPA, Homo sapiens, UniProt Q5VT25)
Structure (SMILES),assay,conditions,remaining binding [%]
Cc1cc(-n2nc(Cc3cc(F)cc(C(F)(F)F)c3)nc2C)ccc1C(N)=O,"cell-free assay, competition with immobilised ligand",1 µM,100
CN(C)c1nccc(-c2cnn3ncccc23)n1,binding,1 µM,100
O=C(Nc1cccnn1)N1CCC(=Cc2cccc(Oc3ccc(C(F)(F)F)cn3)c2)CC1,"cell-free assay, competition with immobilised ligand",1 µM,95
CN(CCCC(F)(F)F)c1nccc(-c2cnn3ncccc23)n1,binding,1 µM,100
O=C(NCc1ncc(C(F)(F)F)cc1Cl)c1ccc2c(c1)C1(CCS(=O)(=O)CC1)[C@@H](C1CC1)N2S(=O)(=O)c1ccc(F)cc1,"cell-free assay, competition with immobilised ligand",1 µM,100
CN(C)c1nccc(-c2cnc3ncccn23)n1,binding,1 µM,83
COc1cnc(Nc2cccc(S(N)(=O)=O)c2)nc1N1CCN(c2ccccc2)C(=O)C1,"binding, competition with immobilised ligand",1 µM,100
O=C(c1ccc(Nc2ncc(Cl)c(-c3ccc(Cl)s3)n2)cc1)N1CCC(N2CCCC2)CC1,"binding, competition with immobilised ligand",1 µM,53
Cc1cnn2ncc(-c3ccnc(N(C)C)n3)c2c1,binding,1 µM,87
O=C1CCc2cc(Nc3cc(OC4CCOCC4)c([N+](=O)[O-])cc3Cl)ccc2N1,"cell-free assay, competition with immobilised ligand",1 µM,91
COc1cnc(Nc2cccc(S(N)(=O)=O)c2)nc1N1CCN(c2ccccc2)CC1,"binding, competition with immobilised ligand",1 µM,97
CN(c1nccc(-c2cnn3ncccc23)n1)C1CC1,binding,1 µM,100
O=C(c1ccc(Nc2ncc(Cl)c(-c3cc4ccccc4s3)n2)cc1)N1CCC(N2CCCC2)CC1,"binding, competition with immobilised ligand",1 µM,14
CN(C)CC#Cc1ccc(OCCCc2sc(N3CCc4cccc(C(=O)Nc5nc6ccccc6s5)c4C3)nc2C(=O)O)c(F)c1,"cell-free assay, competition with immobilised ligand",1 µM,97
O=C(Nc1c[nH]nc1C(=O)NC1CCNCC1)c1cc(F)cc(F)c1,"binding, competition with immobilised ligand",1 µM,95
COc1ncc2cc3ccccc3nc2c1C#N,"cell-free assay, competition with immobilised ligand",5 µM,100
O=C(NCCCN1CCOCC1)c1ccc(Nc2ncc(Cl)c(-c3ccc(Cl)s3)n2)cc1,"binding, competition with immobilised ligand",1 µM,100
N[C@H]1CCN(c2nccc(-c3cnn4ncccc34)n2)C1,binding,1 µM,84
CN1CCN(c2cnc3c(C4CCN(C(=O)c5ccc(OC(F)(F)F)cc5N)CC4)ncnc3c2)CC1,"cell-free assay, competition with immobilised ligand",1 µM,100
c1cncc(-c2cccc(Nc3nccc(NC4CCCCC4)n3)c2)c1,"binding, competition with immobilised ligand",10 µM,100
CN(C)c1ncc(F)c(-c2cnn3ncccc23)n1,binding,1 µM,100
Cc1cc(NC(=O)c2cccc(S(F)(F)(F)(F)F)c2)cc(-n2ccn3nc(-c4cccnc4)cc23)c1,"cell-free assay, competition with immobilised ligand",1 µM,88.5
